Source: PubChem BioAssay (Sanford-Burnham Center for Chemical Genomics)
SENP8 block-1: human SENP8 protease inhibitors, primary screen, biochemical, fluorescence, Nedd8 protein substrate, uHTS; Sentrin-specific protease 8 (Homo sapiens), Q96LD8; recombinant SENP8; inhibition, % at 20 µM; 360,000 compounds, 0.64% hits; in the data active = inhibition mostly above about 40%, no sharp cut-off; inactive = mostly below about 27%
SENP1 inh: human SENP1 catalytic domain inhibitors, primary screen, biochemical, FRET, uHTS. AID 624204, 2012. recombinant SENP1 catalytic domain, CyPet-SUMO1-YPet FRET cleavage. inhibition, % at 10 µM. 360,000 compounds, 0.21% hits;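 active = inhibition at least 30% at 10 µM, raw YFP signal under a set limit, fluorescence ratio 0.5 to 1.5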
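Assay system: hSENP1 catalytic domain, recombinant. Amount: SENP1 enzyme, 20 pM final. Schedule: 50 min reaction, RT, dark. Technique: FRET, CFP and YFP emission. Control set: no-enzyme wells low, DMSO-plus-enzyme wells high control.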
SENP8 block-2: SENP8 protease inhibitors, primary screen, biochemical, luminescence; 330,000 compounds, 1.2% hits; AID 2540, 2010; purified SENP8, Z-RLRGG-aminoluciferin cleavage; Sentrin-specific protease 8 (Homo sapiens), Q96LD8; inhibition, % at 10 µM; in the data active = inhibition above about 50%
SENP7 inh: SENP7 protease inhibitors, primary screen, biochemical, luminescence, uHTS. inhibition, % at 5 µM. 330,000 compounds, 1.5% hits. Sentrin-specific protease 7 (Homo sapiens), Q9BQF6. recombinant SENP7, Z-RLRGG-aminoluciferin luminescence, 40 min;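 active = inhibition above about 50% at the single test dose, limit read from the data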
SENP6 block: SENP6 protease inhibitors, primary screen, biochemical, luminescence, uHTS. Sentrin-specific protease 6 (Homo sapiens), Q9GZR1. Recombinant SENP6 catalytic domain, aminoluciferin luminescence. inhibition, % at 10 µM. 330,000 compounds, 1.8% hits;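 active = inhibition above about 50% at the single tested dose, limit read from the data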
Target sequence (Q9GZR1 628-1112 limits assumed): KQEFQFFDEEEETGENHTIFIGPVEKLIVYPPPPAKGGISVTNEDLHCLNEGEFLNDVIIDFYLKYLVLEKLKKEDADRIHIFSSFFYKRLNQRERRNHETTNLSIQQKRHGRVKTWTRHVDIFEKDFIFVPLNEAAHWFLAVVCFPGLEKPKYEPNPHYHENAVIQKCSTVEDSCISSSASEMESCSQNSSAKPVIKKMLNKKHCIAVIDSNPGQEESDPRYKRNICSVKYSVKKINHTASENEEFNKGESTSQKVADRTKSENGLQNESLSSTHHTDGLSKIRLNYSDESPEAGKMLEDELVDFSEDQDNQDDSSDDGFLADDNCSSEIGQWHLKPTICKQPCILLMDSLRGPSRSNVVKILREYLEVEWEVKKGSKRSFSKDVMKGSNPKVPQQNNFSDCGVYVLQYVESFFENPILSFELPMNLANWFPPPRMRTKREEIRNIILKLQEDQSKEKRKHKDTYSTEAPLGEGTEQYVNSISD
SENP8 conf: SENP8 protease inhibitors, retest, confirmation, biochemical, luminescence, single concentration | 6,200 compounds, 40% hits | shares compounds with SENP7 inh | Recombinant SENP8, Z-RLRGG-aminoluciferin luminescence, 60 min | inhibition, % at 12.5 µM | AID 488912, 2010;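 active = mean inhibition across replicates above about 50%, limit read from the data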
SENP6 confirm: SENP6 protease inhibitors, confirmation, biochemical, luminescence, single concentration | inhibition, % at 12.5 µM | recombinant SENP6, Z-RLRGG-aminoluciferin luminescence | shares compounds with SENP7 inh | 6,200 compounds, 58% hits
SENP7 conf: SENP7 protease inhibitors, retest, confirmation, biochemical, luminescence, single concentration; AID 488917, 2010; shares compounds with SENP7 inh; inhibition, % at 12.5 µM; 6,200 compounds, 69% hits; recombinant SENP7, Z-RLRGG-aminoluciferin luminescence, 40 min
Casp3 SENP sel: caspase-3 protease inhibitors, confirmation, selectivity assay for SENP inhibitor project, biochemical, single concentration | shares compounds with SENP7 inh | purified caspase-3, Z-DEVD-aminoluciferin luminescence, 60 min | inhibition, % at 12.5 µM | 6,200 compounds, 60% hits;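 active = mean inhibition above about 50%, limit read from the data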
Luc interf: interferes with luciferase luminescence in SENP counter-screen | shares compounds with SENP7 inh | Pre-incubated SENP8/Z-RLRGG-aminoluciferin, luciferase luminescence interference | inhibition, % at 12.5 µM | 6,200 compounds, 39% hits | AID 488919;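 active = mean inhibition above about 50% when retested at one dose, limit read from the data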
Of the large screens only hits and unclear results are named; the others gave an inactive call (follow-up assays come after a bar, where shown). This is a sample that favours compounds with a hit; in the whole collection about 2.5% have one here.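 The calls were made as follows, unless noted: active = mean inhibition above about 50% in the one-dose retest (limit read from the data); inactive = the rest.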

CCOc1[nH]n(-c2ccccc2)c(=O)c1C=Nc1ccccc1	none
CCC(=O)N1CCc2cc(S(=O)(=O)CCC(=O)Nc3cccc(C)n3)ccc21	none
N/C(=N\OC(=O)c1ccc(Cl)cc1Cl)c1ccc(Cl)cc1	SENP7 inh 54.2, SENP6 block 61.7 | SENP8 conf inactive | SENP6 confirm inactive | SENP7 conf 69.1 | Casp3 SENP sel inactive | Luc interf inactive
COc1ccc2c(c1)CCc1c(C(=O)NC3CCCCC3)noc1-2	SENP7 inh 86 | SENP8 conf inactive | SENP6 confirm inactive | SENP7 conf inactive | Casp3 SENP sel inactive | Luc interf inactive
COc1ccc(/C=N/N2C(=O)C3C4C=CC(CC4)C3C2=O)c(OC)c1 (stereo unspecified)	none
CSc1ccccc1NC(=O)Nc1ccccc1	SENP8 block-2 66.1, SENP7 inh 81.3, SENP6 block 89.6 | SENP8 conf inactive | SENP6 confirm 82.1 | SENP7 conf inactive | Casp3 SENP sel 83.3 | Luc interf 82.9
N/C(=N\OC(=O)/C=C/c1ccccc1Cl)c1cccnc1	SENP7 inh 51.7 | SENP8 conf inactive | SENP6 confirm inactive | SENP7 conf inactive | Casp3 SENP sel inactive | Luc interf inactive
N/C(=N\OC(=O)COc1ccc(Cl)cc1Cl)c1ccccn1	SENP8 block-2 87, SENP7 inh 90, SENP6 block 73
Cc1nn(-c2ccccc2)nc1CNC(=O)C1CCC1	none
CCN(C[C@H]1N[C@@](CC)(C(=O)OC)[C@H]2C(=O)N(C)C(=O)[C@@H]12)C(=O)COC	none
C(=C\c1ccccc1)/C=N/Nc1nc2ccccc2s1	SENP6 block 51 | SENP8 conf inactive | SENP6 confirm inactive | SENP7 conf inactive | Casp3 SENP sel inactive | Luc interf inactive
CCc1cc2c(SCC(=O)NC3CCCC3)ncnc2s1	none (no result: SENP8 block-2, SENP7 inh, SENP6 block)
COc1ccc(C(=O)CC(=O)c2ccccc2O)cc1	SENP6 block 51.1 | SENP8 conf inactive | SENP6 confirm inactive | SENP7 conf 82.7 | Casp3 SENP sel inactive | Luc interf 53.9
Cc1ccc2[nH]c(O)c(N=Nc3ccccc3[N+](=O)[O-])c2c1	none (no result: SENP8 block-2, SENP7 inh, SENP6 block)
CCN(CC)CCCNC(=O)c1cc(Nc2ccc(OC)cc2)nc2ccccc12	none
c1ccc(-c2nc(-c3ccncc3)no2)cc1	SENP8 block-2 57.7, SENP7 inh 80.1, SENP6 block 81.8 | SENP8 conf inactive | SENP6 confirm inactive | SENP7 conf inactive | Casp3 SENP sel inactive | Luc interf inactive
COc1ccc(C(=O)Nc2ccc3ccccc3n2)cc1OC	none
Cc1ccccc1NC(=S)Nc1cccc2cnccc12	SENP8 block-2 87.9, SENP7 inh 85.9, SENP6 block 97.8 | SENP8 conf inactive | SENP6 confirm inactive | SENP7 conf inactive | Casp3 SENP sel inactive | Luc interf inactive
COCCNC(=O)C1(C)CCN(C(=O)c2ccc(C(F)(F)F)nc2C)C1 (stereo unspecified)	none (no result: SENP8 block-2, SENP7 inh, SENP6 block)
